Laboratory results taken from ChEMBL document CHEMBL2375359, “Synthesis and antibacterial evaluation of novel pleuromutilin derivatives” (2013).
Converted amounts (≈) assume the structure as drawn.

Columns and labels:
Assay type in all cases: functional
[1] = system: Staphylococcus epidermidis; assay: Antibacterial activity against methicillin-resistant Staphylococcus epidermidis after 48 hrs by agar dilution method
In short: (§1)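 Agar dilution per NCCLS: 2-fold serial dilutions incorporated into hot Mueller-Hinton agar. Clinical isolates grown from blood slants, suspended in sterile 0.90% NaCl to about 10⁵–10⁶ cfu/mL, spotted onto plates. Incubation 36.5 °C, 48 h. MIC taken as the lowest concentration giving complete growth inhibition. Run in triplicate at pH 7.40.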

Staphylococcus aureus [2] = assay: Antibacterial activity against methicillin-resistant Staphylococcus aureus at 80 ug/ml after 24 hrs by Oxford cup assay; conditions: read-out: IZ
In short: (§2)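 Oxford cup diffusion: clinical isolate inoculum in 0.9% saline set by McFarland standard, spread evenly on nutrient agar. Cups placed equidistant on the surface and filled with compound solutions prepared as for the agar dilution test, at several concentrations. Inhibition zone measured after 24 h at 37 °C.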

Streptococcus agalactiae [3] = assay: Antibacterial activity against Streptococcus agalactiae at 160 ug/ml after 24 hrs by Oxford cup assay; conditions: read-out: IZ
In short: (§3)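 Oxford cup diffusion with clinical isolates. Inoculum made in 0.9% saline to a McFarland standard and spread evenly on nutrient agar. Compound solutions, prepared as for the agar dilution test, were added at the stated concentration to Oxford cups set equidistant on the agar surface. Inhibition zones were measured after 24 h at 37 °C.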

[4] = system: Staphylococcus epidermidis; assay: Antibacterial activity against methicillin-resistant Staphylococcus epidermidis at 160 ug/ml after 24 hrs by Oxford cup assay; conditions: read-out: IZ; in short: as §2
[5] = system: Staphylococcus epidermidis; assay: Antibacterial activity against methicillin-resistant Staphylococcus epidermidis at 80 ug/ml after 24 hrs by Oxford cup assay; conditions: read-out: IZ; in short: as §2
Escherichia coli [6] = assay: Antibacterial activity against Escherichia coli at 320 ug/ml after 24 hrs by Oxford cup assay; conditions: read-out: IZ; in short: as §3
Streptococcus agalactiae [7] = assay: Antibacterial activity against Streptococcus agalactiae at 80 ug/ml after 24 hrs by Oxford cup assay; conditions: read-out: IZ; in short: as §3
Streptococcus agalactiae [8] = assay: Antibacterial activity against Streptococcus agalactiae at 320 ug/ml after 24 hrs by Oxford cup assay; conditions: read-out: IZ; in short: as §3
Streptococcus agalactiae [9] = assay: Antibacterial activity against Streptococcus agalactiae after 48 hrs by agar dilution method
In short: (§4)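 Agar dilution per NCCLS on clinical isolates. 2-fold serial dilutions of compound (2 mL) mixed into 18 mL hot Mueller-Hinton agar. Inoculum from blood slants, adjusted to approx. 10⁵–10⁶ cfu/mL in sterile 0.90% NaCl, then spotted onto the plates. Incubated 36.5 °C, 48 h. MIC is the lowest concentration giving complete growth inhibition. Run in triplicate at pH 7.40.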

Escherichia coli [10] = assay: Antibacterial activity against Escherichia coli after 48 hrs by agar dilution method; in short: as §4
Staphylococcus aureus [11] = assay: Antibacterial activity against methicillin-resistant Staphylococcus aureus at 320 ug/ml after 24 hrs by Oxford cup assay; conditions: read-out: IZ; in short: as §2
Escherichia coli [12] = assay: Antibacterial activity against Escherichia coli at 80 ug/ml after 24 hrs by Oxford cup assay; conditions: read-out: IZ; in short: as §3
Staphylococcus aureus [13] = assay: Antibacterial activity against methicillin-resistant Staphylococcus aureus after 48 hrs by agar dilution method; in short: as §1
Escherichia coli [14] = assay: Antibacterial activity against Escherichia coli at 160 ug/ml after 24 hrs by Oxford cup assay; conditions: read-out: IZ; in short: as §3
[15] = system: Staphylococcus epidermidis; assay: Antibacterial activity against methicillin-resistant Staphylococcus epidermidis at 320 ug/ml after 24 hrs by Oxford cup assay; conditions: read-out: IZ; in short: as §2
Staphylococcus aureus [16] = assay: Antibacterial activity against methicillin-resistant Staphylococcus aureus at 160 ug/ml after 24 hrs by Oxford cup assay; conditions: read-out: IZ; in short: as §2

SMILES	MIC [1] [µg/mL]	zone of inhibition at 80 µg/mL (Staphylococcus aureus [2]) [mm]	zone of inhibition at 160 µg/mL (Streptococcus agalactiae [3]) [mm]	zone of inhibition at 160 µg/mL [4] [mm]	zone of inhibition at 80 µg/mL [5] [mm]	zone of inhibition at 320 µg/mL (Escherichia coli [6]) [mm]	zone of inhibition at 80 µg/mL (Streptococcus agalactiae [7]) [mm]	zone of inhibition at 320 µg/mL (Streptococcus agalactiae [8]) [mm]	MIC (Streptococcus agalactiae [9]) [µg/mL]	MIC (Escherichia coli [10]) [µg/mL]	zone of inhibition at 320 µg/mL (Staphylococcus aureus [11]) [mm]	zone of inhibition at 80 µg/mL (Escherichia coli [12]) [mm]	MIC (Staphylococcus aureus [13]) [µg/mL]	zone of inhibition at 160 µg/mL (Escherichia coli [14]) [mm]	zone of inhibition at 320 µg/mL [15] [mm]	zone of inhibition at 160 µg/mL (Staphylococcus aureus [16]) [mm]
C=C[C@]1(C)C[C@@H](OC(=O)CSC(C)(C)CNC(=O)c2ccc(OC)cc2)[C@]2(C)[C@H](C)CC[C@]3(CCC(=O)[C@H]32)[C@@H](C)[C@@H]1O	2 (≈ 3.33 µM)	15.3	15.9	15.2	14.4	18.5	16	16.6	0.5 (≈ 0.834 µM)	1 (≈ 1.67 µM)	19.7	15.7	0.25 (≈ 0.417 µM)	17.1	18.3	18.4
C=C[C@]1(C)C[C@@H](OC(=O)CSC(C)(C)CNC(=O)c2ccccc2N)[C@]2(C)[C@H](C)CC[C@]3(CCC(=O)[C@H]32)[C@@H](C)[C@@H]1O	0.5 (≈ 0.855 µM)	16.6	11.8	16	15.3	13.8	12	11.9	0.5 (≈ 0.855 µM)	2 (≈ 3.42 µM)	19.6	13.1	1 (≈ 1.71 µM)	13.7	17.4	18.9
C=C[C@]1(C)C[C@@H](OC(=O)CSC(C)(C)CNC(=O)c2cccc(N)c2)[C@]2(C)[C@H](C)CC[C@]3(CCC(=O)[C@H]32)[C@@H](C)[C@@H]1O	1 (≈ 1.71 µM)	9.56	9.8	9.72	9.63	10.7	8.86	9.66	0.5 (≈ 0.855 µM)	8 (≈ 13.7 µM)	10.2	9.94	2 (≈ 3.42 µM)	12.5	11.2	10.8
C=C[C@]1(C)C[C@@H](OC(=O)CSC(C)(C)CNC(=O)c2ccc(N)cc2)[C@]2(C)[C@H](C)CC[C@]3(CCC(=O)[C@H]32)[C@@H](C)[C@@H]1O	0.5 (≈ 0.855 µM)	20.6	11.6	18.1	17.3	18.8	10.9	11.4	0.5 (≈ 0.855 µM)	2 (≈ 3.42 µM)	22.2	18.1	0.25 (≈ 0.427 µM)	17.8	17.9	21.6
C=C[C@]1(C)C[C@@H](OC(=O)CSC(C)(C)CNC(=O)[C@H](N)c2ccccc2)[C@]2(C)[C@H](C)CC[C@]3(CCC(=O)[C@H]32)[C@@H](C)[C@@H]1O	16 (≈ 26.7 µM)	9.41	10.6	10	10.9	10.8	10.1	11	16 (≈ 26.7 µM)	8 (≈ 13.4 µM)	10.2	9.2	2 (≈ 3.34 µM)	11.3	10.8	9.98
C=C[C@]1(C)C[C@@H](OC(=O)CSC(C)(C)CNC(=O)[C@@H](N)c2ccccc2)[C@]2(C)[C@H](C)CC[C@]3(CCC(=O)[C@H]32)[C@@H](C)[C@@H]1O	4 (≈ 6.68 µM)	9.82	10.4	10.6	10.3	10.7	10.7	11.2	8 (≈ 13.4 µM)	4 (≈ 6.68 µM)	10.3	10	0.25 (≈ 0.417 µM)	9.89	11.2	10.1
C=C[C@]1(C)C[C@@H](OC(=O)CSC(C)(C)CNC(=O)c2cc3ccccc3[nH]2)[C@]2(C)[C@H](C)CC[C@]3(CCC(=O)[C@H]32)[C@@H](C)[C@@H]1O	16 (≈ 26.3 µM)	9.05	9.62	8.84	10.3	10.8	9.31	9.25	8 (≈ 13.1 µM)	16 (≈ 26.3 µM)	8.52	8.87	2 (≈ 3.28 µM)	9.52	9	8.77
C=C[C@]1(C)C[C@@H](OC(=O)CSC(C)(C)CNC(=O)OCC(C)C)[C@]2(C)[C@H](C)CC[C@]3(CCC(=O)[C@H]32)[C@@H](C)[C@@H]1O	8 (≈ 14.1 µM)	9.64	9.01	11	10.6	10.3	9.85	10.2	4 (≈ 7.07 µM)	16 (≈ 28.3 µM)	10.9	9.91	2 (≈ 3.53 µM)	9.55	11.1	9.56
C=C[C@]1(C)C[C@@H](OC(=O)CSC(C)(C)CNC(=O)OCc2ccccc2)[C@]2(C)[C@H](C)CC[C@]3(CCC(=O)[C@H]32)[C@@H](C)[C@@H]1O	32 (≈ 53.3 µM)	10.4	10.6	10.2	11	14.7	10.7	11.5	16 (≈ 26.7 µM)	32 (≈ 53.3 µM)	12.7	11.7	4 (≈ 6.67 µM)	15.3	11	11.5
